Measurements as given in ChEMBL document CHEMBL1143764, “Cyclic and dimeric gluten peptide analogues inhibiting DQ2-mediated antigen presentation in celiac disease” (Bioorg Med Chem, 2007).
Active and inactive are the calls of the source. The rule behind the calls is not given here. *1 amine or outer side, *2 acyl side, *3 side chain or, on linkers, in order; H or OH if unused. Where a SMILES comes first, the peptide text is derived from it. Bridges are numbered along the chain shown (N, C = ends). Side-chain parts run from the residue outwards. [ ]: non-standard residue; d: D form. The star is where a group is joined. N(prolylmethyl)Phe = O=C(CN([C@@H](Cc1ccccc1)C(=O)[*:2])[*:1])[C@@H]1CCCN1[*:3]; X1 = O=C(CCCOCCOCCOCCOCCOCCC(=O)NCCOCCOCC(=O)[*:1])NCCOCCOCC(=O)[*:2]; X2 = O=C(CCOCCOCCOCCOCCOCCOCCOCCOCCOCCOCCOCCC(=O)[*:2])[*:1]; 5FAM = O=C1OC2(c3ccc(O)cc3Oc3cc(O)ccc32)c2ccc(C(=O)*)cc21; X3 = O=C(CCOCCOCCOCCOCCOCCOCCOCCC(=O)[*:2])[*:1]

What was measured:
T-cell = assay: Inhibition of P28 TCL2 T cell proliferation assessed as incorporation of [3H]-thymidine in presence of 10 uM antigen peptide; type: functional, cell-based; settings: Homo sapiens
In short: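 HLA-DR3/DQ2 homozygous EBV B-lymphoblastoid cells (VAVY or CD114), fixed with 1% paraformaldehyde or 0.05% glutaraldehyde, peptide-loaded overnight at 2×10^6 cells/ml. Next day at 1×10^6/ml, duplicates, mixed with equal volume of P28 TCL2 T cells; 37°C, 5% CO2, 48 h. [3H]thymidine added, further 12–16 h, scintillation counting.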

[1] = Binding affinity to DQ2; parameters: species or system Homo sapiens
In short: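 Competition binding: 125I-labeled indicator peptide (30,000 cpm; 1–5 nM) plus graded unlabeled peptide incubated overnight with 70–200 nM DQ2 at 37°C, pH 5.2, with protease inhibitor cocktail. Bound separated from free on Sephadex G-50 spin columns; radioactivity counted; IC50 as competitor level halving indicator binding, from three 3-fold titration experiments.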

Homo sapiens = species on record: Homo sapiens; assay: Binding affinity to recombinant DQ2 at pH 7.3 by fluorescent-conjugated peptide exchange assay
In short: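 Recombinant soluble DQ2 with N-terminally fused gliadin epitope, cleaved with ~2% w/w thrombin in PBS pH 7.3, 0°C, 2 h. 4.7 μM DQ2 with 0.185 μM fluorescein-labeled peptide (25:1), 37°C, 5 h, final pH 7.3. HPSEC with fluorescence (ex 495/em 520 nm); bound peptide as percent of total; mean of two experiments.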

SMILES | IC50 [1] [nM] | Activity (Homo sapiens) | Activity (T-cell)
CC(C)C[C@@H]1NC(=O)CNC(=O)CNC(=O)CNC(=O)CNC(=O)CNC(=O)CNC(=O)[C@H](N)CSSC[C@H](C(=O)O)NC(=O)CNC(=O)CNC(=O)[C@H](Cc2ccc(O)cc2)NC(=O)[C@H]2CCCN2C(=O)[C@H](CC(C)C)NC(=O)[C@H](CCC(=O)O)NC(=O)[C@@H]2CCCN2C(=O)[C@H](CCC(N)=O)NC(=O)[C@@H]2CCCN2C(=O)[C@H](Cc2ccccc2)NC(=O)[C@@H]2CCCN2C(=O)[C@H](CCC(N)=O)NC1=O | 4200 |  | Dose-dependent effect
CC(C)C[C@@H]1NC(=O)CNC(=O)CNC(=O)CNC(=O)CNC(=O)[C@H](N)CSSC[C@H](C(=O)O)NC(=O)CNC(=O)CNC(=O)[C@H](Cc2ccc(O)cc2)NC(=O)[C@@H]2CCCN2C(=O)[C@H](CC(C)C)NC(=O)[C@H](CCC(=O)O)NC(=O)[C@@H]2CCCN2C(=O)[C@H](CCC(N)=O)NC(=O)[C@@H]2CCCN2C(=O)[C@H](Cc2ccccc2)NC(=O)[C@@H]2CCCN2C(=O)[C@H](CCC(N)=O)NC1=O | 3100 |  | Dose-dependent effect
CC(C)C[C@H](NC(=O)c1ccc2c(c1)C(=O)OC21c2ccc(O)cc2Oc2cc(O)ccc21)C(=O)N[C@@H](CCC(=O)O)C(=O)N[C@@H](CC(C)C)C(=O)N[C@@H](CCC(N)=O)C(=O)N1CCC[C@H]1C(=O)CN[C@@H](Cc1ccccc1)C(=O)N1CCC[C@H]1C(=O)N[C@@H](CCC(=O)O)C(=O)N1CCC[C@H]1C(=O)N[C@@H](CCC(=O)O)C(=O)N[C@H]1CCCCNC(=O)COCCOCCNC(=O)CCOCCOCCOCCOCCOCCCC(=O)NCCOCCOCC(=O)NCCCC[C@@H](C(=O)N2CCC[C@H]2C(=O)N[C@@H](Cc2ccc(O)cc2)C(=O)O)NC(=O)[C@H](CCC(=O)O)NC(=O)[C@@H]2CCCN2C(=O)[C@H](CCC(=O)O)NC(=O)[C@@H]2CCCN2C(=O)[C@H](Cc2ccc(O)cc2)NC(=O)[C@@H]2CCCN2C1=O (H-[N(prolylmethyl)Phe]([Gln-Leu-Glu-Leu-5FAM])PEPEKPYPEPEKPY-OH; linker 6-13 via X1) | 300 | Active | Dose-dependent effect
CC(C)C[C@@H]1NC(=O)CNC(=O)CNC(=O)[C@H](N)CSSC[C@H](C(=O)O)NC(=O)CNC(=O)CNC(=O)[C@H](Cc2ccc(O)cc2)NC(=O)[C@@H]2CCCN2C(=O)[C@H](CC(C)C)NC(=O)[C@H](CCC(=O)O)NC(=O)[C@@H]2CCCN2C(=O)[C@H](CCC(N)=O)NC(=O)[C@@H]2CCCN2C(=O)[C@H](Cc2ccccc2)NC(=O)[C@@H]2CCCN2C(=O)[C@H](CCC(N)=O)NC1=O | 2000 |  | Dose-dependent effect

Further lines, with some results ahead:

IC50 [1] [nM] | Activity (Homo sapiens) | SMILES | Activity (T-cell)
600 |  | CC(=O)N[C@H]1CCCCNC(=O)CCOCCOCCOCCOCCOCCOCCOCCC(=O)NCCCC[C@@H](C(=O)N[C@@H](CCC(=O)O)C(=O)N[C@@H](CC(C)C)C(=O)N2CCC[C@H]2C(=O)N[C@@H](Cc2ccc(O)cc2)C(=O)O)NC(=O)[C@H](CCC(=O)O)NC(=O)[C@@H]2CCCN2C(=O)[C@H](Cc2ccccc2)NC(=O)[C@@H]2CCCN2C(=O)[C@H](CCC(N)=O)NC1=O (Ac-KQPFPEKELPY-OH; linker 1-7 via X3) | Dose-dependent effect
800 |  | CC(=O)N[C@H]1CCCCNC(=O)CCOCCOCCOCCOCCOCCOCCOCCOCCOCCOCCOCCC(=O)NCCCC[C@@H](C(=O)N[C@@H](CCC(=O)O)C(=O)N[C@@H](CC(C)C)C(=O)N2CCC[C@H]2C(=O)N[C@@H](Cc2ccc(O)cc2)C(=O)O)NC(=O)[C@H](CCC(=O)O)NC(=O)[C@@H]2CCCN2C(=O)[C@H](Cc2ccccc2)NC(=O)[C@@H]2CCCN2C(=O)[C@H](CCC(N)=O)NC1=O (Ac-KQPFPEKELPY-OH; linker 1-7 via X2) | Dose-dependent effect
200 | Active | CC(C)C[C@H](NC(=O)c1ccc2c(c1)C(=O)OC21c2ccc(O)cc2Oc2cc(O)ccc21)C(=O)N[C@@H](CCC(=O)O)C(=O)N[C@@H](CC(C)C)C(=O)N[C@@H](CCC(N)=O)C(=O)N1CCC[C@H]1C(=O)CN[C@@H](Cc1ccccc1)C(=O)N1CCC[C@H]1C(=O)N[C@@H](CCC(=O)O)C(=O)N1CCC[C@H]1C(=O)N[C@@H](CCC(=O)O)C(=O)N[C@H]1CCCCNC(=O)CCOCCOCCOCCOCCOCCC(=O)CNCCCC[C@@H](C(=O)N2CCC[C@H]2C(=O)N[C@@H](Cc2ccc(O)cc2)C(=O)O)NC(=O)[C@H](CCC(=O)O)NC(=O)[C@@H]2CCCN2C(=O)[C@H](CCC(=O)O)NC(=O)[C@@H]2CCCN2C(=O)[C@H](Cc2ccc(O)cc2)NC(=O)[C@@H]2CCCN2C1=O | Dose-dependent effect
